Our source for the pKa values is ChEMBL document CHEMBL1130185, “Search for DNA repair inhibitors: selective binding of nucleic bases-acridine conjugates to a DNA duplex containing an abasic site” (J Med Chem, 1997).

The nature of data set [1]: Deprotonation equilibrium constant for compound was determined. The format is ADME. A digest of the protocol:
(§1)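 pKa values were determined by potentiometric titration of the acridine ligand at 5 × 10^-4 M across pH 2-12. The distribution of nonprotonated, mono-, bi- and higher protonated species was estimated graphically from the titration curves.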

Data set [2] in a line: Deprotonation equilibrium constant for compound was determined at pH<4. The format is ADME. The procedure, abridged:
as §1

As for `COc1ccc2nc3cc(Cl)ccc3c(NCCCNCCCN)c2c1`, in data set [1], the pKa was determined as 10.

In the case of `COc1ccc2nc3cc(Cl)ccc3c(NCCCNCCCNCCn3cnc4c(N)nc(N)nc43)c2c1`, the pKa in data set [2] was 4; in data set [1], 9.8.

The pKa is the negative logarithm of the acid dissociation constant. Higher therefore signals a group that holds its proton tightly.
